Measurements: ChEMBL document CHEMBL5143722, “Antimicrobial Peptides against Multidrug-Resistant Pseudomonas aeruginosa Biofilm from Cystic Fibrosis Patients” (J Med Chem, 2022)
Calls of active or inactive are those of the source. The calls are words filed in the database; no cut-off is given here.

Columns and labels:
Pseudomonas aeruginosa [1] = assay: Induction of biofilm degradation of Pseudomonas aeruginosa clinical isolate 629 at sub MIC concentration incubated for 1 hr by crystal violet staining analysis; type: functional
How it was run: (§1)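 Bacteria at 1 × 10^6 CFU/mL in BM2 grown static at 37 °C for 24 h to form biofilm. Wells rinsed of unattached cells, then exposed for 1 h to serial peptide dilutions (1.56–50 μM). Washed, stained with 0.1% crystal violet, A590 read. Biomass given as % of untreated biofilm; no-bacteria wells as blanks. At least three biological repeats.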

Pseudomonas aeruginosa [2] = assay: Antibiofilm activity against Pseudomonas aeruginosa PAO1 in basal medium 2 at 12.5 to 100 uM incubated for 24 hrs by resazurin staining based microtiter plate method; type: functional, organism-based; details: dose 12.5-100 µM
[3] = tested on: Pseudomonas aeruginosa PAO1; assay: Induction of biofilm degradation of Pseudomonas aeruginosa PAO1 in cystic fibrosis patient sputum at 10 uM incubated for 48 hr by resazurin staining based confocal microscopy analysis
Pseudomonas aeruginosa [4] = assay: Antibiofilm activity against Pseudomonas aeruginosa clinical isolate 24 in basal medium 2 at 12.5 to 100 uM incubated for 24 hrs by resazurin staining based microtiter plate method; type: functional, organism-based; details: dose 12.5-100 µM
Pseudomonas aeruginosa [5] = assay: Induction of biofilm degradation of Pseudomonas aeruginosa clinical isolate 29 at sub MIC concentration incubated for 1 hr by crystal violet staining analysis; type: functional; how it was run: as §1
Pseudomonas aeruginosa [6] = assay: Induction of biofilm degradation of Pseudomonas aeruginosa clinical isolate 59 at 50 uM incubated for 1 hr by crystal violet staining analysis relative to control; type: functional
How it was run: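 Inoculum of 1 × 10^6 CFU/mL was grown 24 h at 37 °C without agitation to form biofilm. Wells were rinsed of unattached bacteria and exposed for 1 h to serial peptide dilutions (1.56–50 μM). They were then washed, stained with 0.1% crystal violet, and read at 590 nm with no-bacteria blanks. Biomass is given as % of untreated biofilm.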

Pseudomonas aeruginosa [7] = assay: Antibiofilm activity against Pseudomonas aeruginosa clinical isolate 46 in basal medium 2 at 12.5 to 100 uM incubated for 24 hrs by resazurin staining based microtiter plate method; type: functional, organism-based; details: dose 12.5-100 µM
Pseudomonas aeruginosa [8] = assay: Induction of biofilm degradation of Pseudomonas aeruginosa clinical isolate 172 at sub MIC concentration incubated for 1 hr by crystal violet staining analysis; type: functional; how it was run: as §1
Pseudomonas aeruginosa [9] = assay: Induction of biofilm degradation of Pseudomonas aeruginosa clinical isolate 59 at 12.5 uM incubated for 1 hr by crystal violet staining analysis
Pseudomonas aeruginosa [10] = assay: Antibiofilm activity against Pseudomonas aeruginosa clinical isolate 82 in artificial sputum medium at 100 uM incubated for 24 hrs by resazurin staining based microtiter plate method; type: functional, organism-based
How it was run: (§2)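 Washed overnight culture set to OD ~0.05 in BM2, diluted 1:100 into artificial sputum medium (pH 6.9) in 24-well plates. Grown 3 days aerobically at 37 °C with agitation. Peptides (12.5–100 μM) added for 24 h with agitation. Biofilm disrupted by cellulase for 1 h at 37 °C. Resazurin 0.02% for 1–2 h, fluorescence ex 530/em 590 nm; viability as % of untreated wells.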

Pseudomonas aeruginosa [11] = assay: Antibiofilm activity against Pseudomonas aeruginosa clinical isolate 52 assessed as inhibition of biofilm formation at 1.56 uM incubated for 24 hrs by crystal violet staining based microtiter plate method; type: functional, organism-based
How it was run: (§3)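 Washed overnight cultures in BM2 medium at 1 × 10^6 CFU/mL with 2-fold serial peptide dilutions in a U-bottom 96-well plate. Incubated 24 h at 37 °C without agitation. Unattached cells washed off, then 0.1% crystal violet stain read at 590 nm. No-bacteria blanks. Biomass expressed as % of untreated biofilm. At least three biological repeats.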

Pseudomonas aeruginosa [12] = assay: Induction of biofilm degradation of Pseudomonas aeruginosa clinical isolate 82 derived from cystic fibrosis patient sputum at 1.56 to 50 uM by crystal violet based staining analysis; type: functional; details: dose 1.56-50 µM
How it was run: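 Biofilm grown from 1 × 10^6 CFU/mL in pooled CF patient sputum diluted 10-fold with BM2, static, 37 °C, 24 h. Unattached cells rinsed off, then serial peptide dilutions (1.56–50 μM) applied for 1 h. Washed and stained with 0.1% crystal violet, read at 590 nm. Reported as % of untreated biomass, with no-bacteria blanks.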

Pseudomonas aeruginosa [13] = assay: Antibiofilm activity against Pseudomonas aeruginosa clinical isolate 59 assessed as inhibition of biofilm formation at 1.56 uM incubated for 24 hrs by crystal violet staining based microtiter plate method; type: functional, organism-based; how it was run: as §3
Pseudomonas aeruginosa [14] = assay: Antibiofilm activity against Pseudomonas aeruginosa clinical isolate 995 assessed as inhibition of biofilm formation at MIC incubated for 24 hrs by crystal violet staining based microtiter plate method; type: functional, organism-based; how it was run: as §3
Pseudomonas aeruginosa [15] = assay: Antibiofilm activity against Pseudomonas aeruginosa clinical isolate 172 assessed as inhibition of biofilm formation at 1.56 uM incubated for 24 hrs by crystal violet staining based microtiter plate method; type: functional, organism-based; how it was run: as §3
Pseudomonas aeruginosa [16] = assay: Drug resistance in Pseudomonas aeruginosa clinical isolate 24 in BM2 medium assessed as fold change in MIC
Pseudomonas aeruginosa [17] = assay: Antibiofilm activity against Pseudomonas aeruginosa clinical isolate 24 in artificial sputum medium at 50 uM incubated for 24 hrs by resazurin staining based microtiter plate method; type: functional, organism-based; how it was run: as §2
Pseudomonas aeruginosa [18] = assay: Antibiofilm activity against Pseudomonas aeruginosa assessed as inhibition of biofilm formation at 0.5 times of MIC incubated for 24 hrs by crystal violet staining based microtiter plate method; type: functional, organism-based; how it was run: as §3
Pseudomonas aeruginosa [19] = assay: Antibiofilm activity against Pseudomonas aeruginosa clinical isolate 99 assessed as inhibition of biofilm formation at MIC incubated for 24 hrs by crystal violet staining based microtiter plate method; type: functional, organism-based; how it was run: as §3
Pseudomonas aeruginosa [20] = assay: Induction of biofilm degradation of Pseudomonas aeruginosa clinical isolate 59 at 1.56 uM incubated for 1 hr by crystal violet staining analysis; type: functional; how it was run: as §1
Pseudomonas aeruginosa [21] = assay: Antibiofilm activity against Pseudomonas aeruginosa clinical isolate 24 assessed as inhibition of biofilm formation at MIC incubated for 24 hrs by crystal violet staining based microtiter plate method; type: functional, organism-based; how it was run: as §3
Pseudomonas aeruginosa [22] = assay: Antibiofilm activity against Pseudomonas aeruginosa clinical isolate 46 assessed as inhibition of biofilm formation at MIC incubated for 24 hrs by crystal violet staining based microtiter plate method; type: functional, organism-based; how it was run: as §3
Pseudomonas aeruginosa [23] = assay: Antibiofilm activity against Pseudomonas aeruginosa clinical isolate 995 assessed as inhibition of biofilm formation at 1.56 uM incubated for 24 hrs by crystal violet staining based microtiter plate method; type: functional, organism-based; how it was run: as §3
Pseudomonas aeruginosa [24] = assay: Antibiofilm activity against Pseudomonas aeruginosa clinical isolate 24 in artificial sputum medium at 25 uM incubated for 24 hrs by resazurin staining based microtiter plate method relative to control; type: functional
How it was run: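 Overnight cultures were washed, resuspended in BM2 to OD ~0.05, and diluted 1:100 into artificial sputum medium (pH 6.9). Biofilms grew 3 days at 37 °C with aerobic agitation in 24-well plates. Peptides (12.5–100 μM) were then added for 24 h with agitation. Biofilm was disrupted with cellulase for 1 h at 37 °C. Resazurin (0.02%) was added for 1–2 h, fluorescence read at ex 530/em 590 nm, and viability expressed as % of untreated wells.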

Pseudomonas aeruginosa [25] = assay: Drug resistance in Pseudomonas aeruginosa PAO1 in BM2 medium assessed as fold change in MIC
Pseudomonas aeruginosa [26] = assay: Antibiofilm activity against Pseudomonas aeruginosa PAO1 in artificial sputum medium at 25 uM incubated for 24 hrs by resazurin staining based microtiter plate method relative to control; type: functional; how it was run: as §2
Pseudomonas aeruginosa [27] = assay: Antibiofilm activity against Pseudomonas aeruginosa clinical isolate 238 assessed as inhibition of biofilm formation at 1.56 uM incubated for 24 hrs by crystal violet staining based microtiter plate method; type: functional, organism-based; how it was run: as §3

Row | SMILES | Activity (Pseudomonas aeruginosa [2]) | Activity [3] | Activity (Pseudomonas aeruginosa [4]) | Activity (Pseudomonas aeruginosa [6]) [%] | Activity (Pseudomonas aeruginosa [7]) | inhibition (Pseudomonas aeruginosa [14]) | fold change (FC) (Pseudomonas aeruginosa [16]) | inhibition (Pseudomonas aeruginosa [19]) | inhibition (Pseudomonas aeruginosa [21]) | inhibition (Pseudomonas aeruginosa [22]) | fold change (FC) (Pseudomonas aeruginosa [25]) | also measured
1 | CC(C)C[C@H](NC(=O)[C@H](CC(C)C)NC(=O)[C@H](CC(C)C)NC(=O)[C@H](CC(C)C)NC(=O)[C@H](CC(C)C)NC(=O)[C@H](CC(C)C)NC(=O)[C@H](CC(C)C)NC(=O)[C@H](CC(C)C)NC(=O)[C@H](CC(C)C)NC(=O)[C@H](CCCCN)NC(=O)[C@H](CCCCN)NC(=O)[C@@H](N)CCCCN)C(=O)N[C@@H](CCCCN)C(=O)N[C@@H](CCCCN)C(=O)N[C@@H](CCCCN)C(N)=O | Active | Active | Active | 40 | Active | – | – | – | – | – | – | Activity (Pseudomonas aeruginosa [1]): Active; Activity (Pseudomonas aeruginosa [5]): Active; Activity (Pseudomonas aeruginosa [8]): Active
2 | CC(C)C[C@H](NC(=O)[C@H](CC(C)C)NC(=O)[C@H](CCCCN)NC(=O)[C@H](CC(C)C)NC(=O)[C@H](CC(C)C)NC(=O)[C@H](CCCCN)NC(=O)[C@H](CCCCN)NC(=O)[C@H](CC(C)C)NC(=O)[C@H](CC(C)C)NC(=O)[C@H](CCCCN)NC(=O)[C@H](CCCCN)NC(=O)[C@H](CC(C)C)NC(=O)[C@H](CC(C)C)NC(=O)[C@H](CCCCN)NC(=O)[C@@H](N)CC(C)C)C(N)=O | – | Active | – | – | – | Active | <20 | Active | Active | Active | <20 | Activity (Pseudomonas aeruginosa [9]): Active; Activity (Pseudomonas aeruginosa [10]): Active; inhibition (Pseudomonas aeruginosa [11]): Active; Activity (Pseudomonas aeruginosa [12]): Active; inhibition (Pseudomonas aeruginosa [13]): Active; inhibition (Pseudomonas aeruginosa [15]): Active; Activity (Pseudomonas aeruginosa [17]): Active; inhibition (Pseudomonas aeruginosa [18]): Active; Activity (Pseudomonas aeruginosa [20]): Active; inhibition (Pseudomonas aeruginosa [23]): Active; Activity (Pseudomonas aeruginosa [24]): 41.24%; Activity (Pseudomonas aeruginosa [26]): 66.7%; inhibition (Pseudomonas aeruginosa [27]): Active
3 | CC[C@H](C)[C@H](NC(=O)[C@H](CCCCN)NC(=O)[C@H](CCC(=O)O)NC(=O)[C@H](CCCCN)NC(=O)[C@H](CO)NC(=O)[C@H](CCCCN)NC(=O)[C@H](CCCNC(=N)N)NC(=O)[C@H](Cc1ccccc1)NC(=O)[C@H](Cc1ccccc1)NC(=O)[C@H](CC(=O)O)NC(=O)CNC(=O)[C@H](CC(C)C)NC(=O)[C@@H](N)CC(C)C)C(=O)NCC(=O)N[C@@H](CCCCN)C(=O)N[C@@H](CCC(=O)O)C(=O)N[C@@H](Cc1ccccc1)C(=O)N[C@@H](CCCCN)C(=O)N[C@@H](CCCNC(=N)N)C(=O)N[C@H](C(=O)N[C@H](C(=O)N[C@@H](CCC(N)=O)C(=O)N[C@@H](CCCNC(=N)N)C(=O)N[C@H](C(=O)N[C@@H](CCCCN)C(=O)N[C@@H](CC(=O)O)C(=O)N[C@@H](Cc1ccccc1)C(=O)N[C@@H](CC(C)C)C(=O)N[C@@H](CCCNC(=N)N)C(=O)N[C@@H](CC(N)=O)C(=O)N[C@@H](CC(C)C)C(=O)N[C@H](C(=O)N1CCC[C@H]1C(=O)N[C@@H](CCCNC(=N)N)C(=O)N[C@H](C(=O)N[C@@H](CCC(=O)O)C(=O)N[C@@H](CO)C(N)=O)[C@@H](C)O)C(C)C)[C@@H](C)CC)C(C)C)[C@@H](C)CC | Active | – | Active | 40 | Active | Active | <20 | Active | Active | Active | <20 | –
